Test results from ChEMBL document CHEMBL1159044, “Antitumor agents 270. Novel substituted 6-phenyl-4H-furo[3,2-c]pyran-4-one derivatives as potent and highly selective anti-breast cancer agents” (Bioorg Med Chem, 2010).
pEC50: −log10 of the molar value.

Columns and labels:
[1] = system: SK-BR-3; test: Cytotoxicity against human SK-BR-3 cells after 72 hrs by SRB assay; format: functional; conditions: SK-BR-3, 72 h, read-out: ED50 (the source's name)
In short: (§1)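 Cells grown in RPMI-1640 with 10% FBS, penicillin, streptomycin and amphotericin B at 37 °C, 5% CO2, then trypsinized and seeded in 96-well plates. Compounds were added from DMSO-diluted stock and incubated 72 h after attachment. Cells were TCA-fixed, stained with 0.4% SRB and read at 515 nm. ED50 is the concentration halving net protein increase, averaged from at least two independent determinations with SEM.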

[2] = system: ZR-75-1; test: Cytotoxicity against human ZR-75-1 after 72 hrs by SRB assay; format: functional; conditions: ZR-75-1, 72 h, read-out: ED50 (the source's name); in short: as §1
[3] = system: MDA-MB-231; test: Cytotoxicity against human MDA-MB-231 after 72 hrs by SRB assay; format: functional; conditions: MDA-MB-231, 72 h, read-out: ED50 (the source's name); in short: as §1
[4] = system: A549; test: Cytotoxicity against human A549 after 72 hrs by SRB assay; format: functional; conditions: A549, 72 h, read-out: ED50 (the source's name); in short: as §1
[5] = system: DU-145; test: Cytotoxicity against human DU145 after 72 hrs by SRB assay; format: functional; conditions: DU-145, 72 h, read-out: ED50 (the source's name)
[6] = system: KB; test: Cytotoxicity against human KB after 72 hrs by SRB assay; format: functional; conditions: read-out: ED50 (the source's name); in short: as §1
[7] = Cytotoxicity against human vincristine-resistant KBVIN after 72 hrs by SRB assay; format: functional; conditions: read-out: ED50 (the source's name); in short: as §1
[8] = system: SK-BR-3; test: Selectivity ratio of ED50 for human MDA-MB-231 cell to ED50 for human SK-BR-3 cells; format: functional
In short: (§2)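 Ratio of the ED50 in the stated line to the ED50 in SK-BR-3. Each ED50 came from the 72 h SRB protein-stain assay in RPMI-1640/10% FBS-grown cells, as the concentration halving net protein increase, averaged over at least two independent determinations.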

[9] = system: SK-BR-3; test: Selectivity ratio of ED50 for human A549 cell to ED50 for human SK-BR-3 cells; format: functional; in short: as §2
[10] = system: SK-BR-3; test: Selectivity ratio of ED50 for human DU145 cell to ED50 for human SK-BR-3 cells; format: functional
[11] = system: SK-BR-3; test: Selectivity ratio of ED50 for human KB cell to ED50 for human SK-BR-3 cells; format: functional; in short: as §2
[12] = system: SK-BR-3; test: Selectivity ratio of ED50 for human vincristine-resistant KBVIN cell to ED50 for human SK-BR-3 cells; format: functional; in short: as §2
[13] = system: ZR-75-1; test: Selectivity ratio of ED50 for human ZR-75-1 cell to ED50 for human SK-BR-3 cells; format: functional; in short: as §2
[14] = system: SK-BR-3; test: Cytotoxicity against human SK-BR-3 cells after 72 hrs by MTT assay; format: functional; conditions: SK-BR-3, 72 h, read-out: ED50 (the source's name)
In short: (§3)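 MTT read-out: 5000 cells/well were seeded in 96-well plates in recommended growth medium and incubated overnight. Drug in DMSO was added, with 72 h at 37 °C in 5% CO2. MTT reagent was then added for 2 h, and formazan was read as optical density at 570. Data are mean and SD of replicates from a single experiment.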

[15] = Cytotoxicity against human 184A1 after 72 hrs by MTT assay; format: cell-based; conditions: 184A1 cells, read-out: ED50; in short: as §3
[16] = Cytotoxicity against human MCF10A after 72 hrs by MTT assay; format: cell-based, MCF-10A; conditions: MCF10A cells, read-out: ED50; in short: as §3

SMILES | pEC50 [1] | pEC50 [2] | pEC50 [3] | pEC50 [4] | pEC50 [5] | pEC50 [7] | further results
COc1ccc(-c2cc3occ(C)c3c(=O)o2)cc1 | < 4.11 | – | – | – | – | – | –
CCOc1cccc(-c2cc3occ(C)c3c(=O)o2)c1 | 6.17 | 5.66 | < 4.43 | 4.24 | 4.13 | < 4.13 | pEC50 [6]: 4.19
COc1cc(-c2cc3occ(C)c3c(=O)o2)cc(OC)c1OC | 6.36 | 4.54 | < 4.50 | 4.20 | < 4.20 | < 4.20 | Ratio ED50 [8]: 100; Ratio ED50 [9]: 100; Ratio ED50 [10]: 100; Ratio ED50 [11]: 100; Ratio ED50 [12]: 100; Ratio ED50 [13]: 66
Cc1coc2cc(-c3cccc(O)c3)oc(=O)c12 | 5.79 | 6.05 | < 4.38 | 4.16 | 4.08 | 4.22 | pEC50 [6]: 4.19
Cc1coc2cc(-c3ccc(O)cc3)oc(=O)c12 | 4.44 | – | – | – | – | – | –
Cc1cccc(-c2cc3occ(C)c3c(=O)o2)c1 | 5.82 | 5.20 | < 4.08 | 4.27 | 4.61 | 4.40 | pEC50 [6]: 4.36
COc1ccc(-c2cc3occ(C)c3c(=O)o2)cc1OC | < 4.16 | – | – | – | – | – | –
Cc1cccc2c1ccc1c3occ(C)c3c(=O)oc21 | 6.02 | 6.05 | – | – | – | < 4.12 | –
COc1cc(OC)cc(-c2cc3oc(C)c(C)c3c(=O)o2)c1 | < 4.18 | – | – | – | – | – | –
COc1cc(OC)cc(-c2cc3occ(C)c3c(=S)o2)c1 | < 4.18 | – | – | – | – | – | –
Cc1cc(C)cc(-c2cc3occ(C)c3c(=O)o2)c1 | 4.65 | – | – | – | – | – | –
Cc1ccc(-c2cc3occ(C)c3c(=O)o2)cc1C | 4.84 | – | – | – | – | – | –
COc1cccc(-c2cc3occ(C)c3c(=O)o2)c1 | 5.59 | 5.26 | < 4.41 | 4.24 | < 4.11 | 4.15 | –
Cc1coc2cc(-c3cccc(F)c3)oc(=O)c12 | 4.69 | – | – | – | – | – | –
Cc1ccc(-c2cc3occ(C)c3c(=O)o2)cc1 | < 4.08 | – | – | – | – | – | –
Cc1coc2cc(-c3ccc(O)c(O)c3)oc(=O)c12 | 6.33 | 5.92 | 4.64 | 4.71 | 4.59 | 4.63 | pEC50 [6]: 4.69
COc1cccc(-c2cc3occ(C)c3c(=O)o2)c1OC | 4.19 | – | – | – | – | – | –
COc1cc(OC)cc(-c2cc3occ(C)c3c(=O)o2)c1 | 6.55 | 4.51 | < 4.16 | < 4.16 | 4.18 | < 4.16 | Ratio ED50 [8]: 100; Ratio ED50 [9]: 100; Ratio ED50 [10]: 100; Ratio ED50 [11]: 100; Ratio ED50 [12]: 100; pEC50 [14]: 6.00; CC50 at 72 h [15]: 16.8 µM; CC50 at 72 h [16]: > 35 µM; Ratio ED50 [13]: 100
CCc1coc2cc(-c3cc(OC)cc(OC)c3)oc(=O)c12 | 4.26 | – | – | – | – | – | –
Cc1coc2cc(-c3cccc(O)c3O)oc(=O)c12 | 4.47 | – | – | – | – | – | –
Cc1coc2cc(-c3ccccc3)oc(=O)c12 | 4.81 | – | – | – | – | – | –
Cc1coc2cc(-c3cc(O)cc(O)c3)oc(=O)c12 | 4.42 | – | – | – | – | – | –
Cc1coc2cc(-c3ccc(F)cc3)oc(=O)c12 | 4.72 | – | – | – | – | – | –
